Source: PubChem BioAssay
Calls of active or inactive are those of the source.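 How the source made its calls, unless noted: active means fluorescence slope after compound addition differing from the mean of all tested samples at 99.7% confidence, mostly higher but some lower; inactive means the rest.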

Legend:
[1] = inhibitors of TNFa-induced NFkB p65 translocation, primary screen, imaging, HUVEC, MLSMR starter and 10KST1 sets (AID 438;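 active means inhibition above 20% together with a positive visual image hit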;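 further: compound added about 3h40 before a 20 min TNFalpha stimulation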;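 on inhibition: signal is the nuclear over cytoplasmic p65 intensity ratio per well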); conditions: HUVEC TNFa-induced p65 nuclear translocation; cell count: measured here: nuclei count (cytotoxicity indicator), at 2.08 µM; inhibition: at 2 µM, stronger effect = higher value, 0% TNFa-plus-vehicle, 100% no-TNFa wells
[2] = endothelial E-selectin expression blockers – imaging, HUVEC, immunofluorescence, MLSMR starter and 10KST1 sets, primary screen (AID 487;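 active means visually confirmed hit in the image check and inhibition above 20%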;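 on inhibition: signal is fraction of cell area covered by stained E-selectin grains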;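 on nuclei count: 100% = median nuclei count of all wells on the same plate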); conditions: HUVEC TNFalpha-induced E-selectin immunofluorescence imaging, at 2 µM; inhibition: stronger effect = higher value; nuclei count: measured here: cell number, toxicity
[3] = Primary imaging screen for DUSP6 inhibitors that restore phospho-Erk in transfected HeLa cells, chemical complementation (AID 609;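 active means compounds giving at least 50% inhibition in the cell-based MKP-3 phosphatase rescue imaging test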;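 on inhibition: phospho-Erk level distribution per well compared with pooled transfected vehicle control wells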); conditions: HeLa MKP-3 transfected, phospho-Erk imaging KS statistic, at 10 µM, cells stimulated with TPA for 15 min
[4] = target: Dual specificity protein phosphatase 6 (Homo sapiens) (UniProt Q16828); test: as above; conditions: HeLa MKP-3 transfected, phospho-Erk imaging KS statistic; at 10 µM; stronger effect = higher value; cells stimulated with TPA for 15 min
[5] = target: Voltage-gated potassium channel subunit beta-2 (Rattus norvegicus) (UniProt P62483); test: inhibitors of rat Kvbeta2 reductase activity – biochemical, NADPH fluorescence, primary screen (AID 622;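 active means fluorescence slope higher than the sample average by over 3 SD, cut at about -0.22 in these data, passing the limit was not always enough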;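 further: slope of raw intensity against log time taken from 70 to 1610 s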); conditions: recombinant KvBeta, 4-cyanobenzaldehyde reduction, at 10 µM, stronger effect = higher value
[6] = target: Voltage-gated potassium channel subunit beta-2 (Rattus norvegicus) (UniProt P62483); test: enhancers of rat Kvbeta2 NADPH turnover – biochemical, NADPH fluorescence, primary screen (AID 623;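 active means NADPH fluorescence slope more negative than the mean of all samples by about 3 SD, 99.7% confidence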;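 further: fluorescence intensity change per second fitted from 20 to 320 s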); conditions: Recombinant KvBeta, NADPH fluorescence decrease slope, 10 min; at 10 µM; stronger effect = lower value
[7] = target: Muscarinic acetylcholine receptor M4 (Homo sapiens) (UniProt P08173); test: M4-linked GIRK flux change, two-sided – cell-based, HEK293 M4/GIRK, thallium flux, BTC-AM, M4 allosteric agonist project, primary screen (AID 625); conditions: at 10 µM, actives lie on both sides;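 further: thallium influx through GIRK channels coupled to M4 in HEK293 cells with BTC-AM dye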
How it was run: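 Material: M4/GIRK1/GIRK2 stable HEK293 cell line. Medium: pH 7.3 thallium assay buffer. Dosing: single compound concentration, 10 µM final. Schedule: 1 h dye loading, 2 min kinetic read. Measured by: kinetic fluorescence with BTC-AM dye. Read-out: post-addition slope, 15–24 s, of baseline-normalized fluorescence. Benchmarks: carbachol and DMSO controls.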

[8] = inhibitors of larval lipid processing in zebrafish, primary screen, whole organism, PED6 fluorescence, gall bladder and intestine (AID 686;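 active means a full or partial loss of lipid-probe fluorescence in the fish gall bladder, intestine or both, judged by eye; inactive means no fluorescence loss, or compound toxic to the fish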;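 further: larvae 5 to 7 days old with five fish per well; signal comes from phospholipase A2 cleavage of quenched PED6 carried via bile; overnight exposure to compound and PED6 before scoring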); conditions: Zebrafish larvae PED6 lipid processing, fluorescence scoring; screened at 20 µM (by protocol)
How it was run: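 System: live zebrafish larvae aged 5-7 days, whole organism; measure: graded gall bladder and intestinal fluorescence inhibition per well; incubation: overnight exposure; reagent: ingested quenched lipid PED6 at 100 nM; signal: By-eye fluorescence microscopy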

[9] = loss of swimming-algae plug formation – whole organism, Chlamydomonas reinhardtii, WT vs cilia-less mutant, absorbance, 96-well, primary screen (AID 463189;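 active means inhibition at or above 50% relative to wild type and mutant plate controls; inactive means inhibition below 50%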;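 further: 0% = wild type cc124 cells in DMSO and 100% = ciliumless bld1 mutant cells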); conditions: Chlamydomonas reinhardtii gravitaxis, OD600 absorbance, 2 days; at 10 µM; stronger effect = higher value
[10] = measured here: cell density z-score
[11] = measured here: nuclear c-Myc green intensity z-score
[12] = measured here: nuclear pErk red intensity z-score, stronger effect = higher value

Dual specificity protein phosphatase 6 (Homo sapiens), sequence (Q16828 whole entry, looked up): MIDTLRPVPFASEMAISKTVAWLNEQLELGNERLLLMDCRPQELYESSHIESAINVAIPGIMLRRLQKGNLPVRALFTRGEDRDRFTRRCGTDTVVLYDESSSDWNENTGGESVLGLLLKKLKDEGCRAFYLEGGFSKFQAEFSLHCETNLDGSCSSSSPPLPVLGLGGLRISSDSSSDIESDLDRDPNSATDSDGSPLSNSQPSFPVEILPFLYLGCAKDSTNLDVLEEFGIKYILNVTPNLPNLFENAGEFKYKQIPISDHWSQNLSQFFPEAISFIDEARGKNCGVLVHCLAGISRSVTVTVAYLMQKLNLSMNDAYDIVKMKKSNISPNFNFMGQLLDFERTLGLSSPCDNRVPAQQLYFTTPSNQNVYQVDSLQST
Voltage-gated potassium channel subunit beta-2 (Rattus norvegicus), sequence (P62483 whole entry, looked up): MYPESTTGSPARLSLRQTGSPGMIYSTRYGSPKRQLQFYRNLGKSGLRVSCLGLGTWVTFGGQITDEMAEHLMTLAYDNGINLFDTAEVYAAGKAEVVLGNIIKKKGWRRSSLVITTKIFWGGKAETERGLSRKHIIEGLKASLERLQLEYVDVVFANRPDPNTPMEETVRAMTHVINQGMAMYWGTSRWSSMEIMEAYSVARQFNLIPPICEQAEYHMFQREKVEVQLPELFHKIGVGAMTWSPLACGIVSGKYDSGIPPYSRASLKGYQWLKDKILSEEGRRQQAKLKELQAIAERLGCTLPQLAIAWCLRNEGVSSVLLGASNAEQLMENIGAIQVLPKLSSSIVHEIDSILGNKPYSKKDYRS
Muscarinic acetylcholine receptor M4 (Homo sapiens), sequence (P08173 whole entry, looked up): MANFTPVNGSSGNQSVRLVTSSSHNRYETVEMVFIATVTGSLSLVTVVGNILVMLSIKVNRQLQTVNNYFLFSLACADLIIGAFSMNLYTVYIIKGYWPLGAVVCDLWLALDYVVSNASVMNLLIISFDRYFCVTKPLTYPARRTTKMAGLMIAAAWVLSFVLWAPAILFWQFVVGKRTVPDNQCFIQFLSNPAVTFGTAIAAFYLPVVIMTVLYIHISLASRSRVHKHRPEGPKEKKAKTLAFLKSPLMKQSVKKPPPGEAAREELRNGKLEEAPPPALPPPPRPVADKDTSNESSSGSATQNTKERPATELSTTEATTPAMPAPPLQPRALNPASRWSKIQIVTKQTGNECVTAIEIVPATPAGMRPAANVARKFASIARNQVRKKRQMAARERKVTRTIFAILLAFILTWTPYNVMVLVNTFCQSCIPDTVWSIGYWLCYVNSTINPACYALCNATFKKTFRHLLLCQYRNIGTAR

Row | Structure (SMILES) | cell count [1] | inhibition [1] | inhibition [2] | nuclei count [2] | z-score [3, 10] | z-score [3, 11] | z-score [3, 12] | inhibition [4] | fluorescence slope [5] | NADPH fluorescence slope [6] | fluorescence slope [7] | outcome [8] | inhibition [9]
1 | CCOC(=O)CNC(=O)CNC(=O)c1ccc(OC)cc1 | 394 | -0.5% (inactive) | 6.4% (inactive) | 82.7% | 0.162 | 0.31 | 1.25 | 17.4% (inactive) | -0.447 (inactive) | -5.5e-05 (inactive) | 0.0051 (inactive) | inactive | 23.5% (inactive)
2 | CCCCc1nc2sc3c(c2c(=O)[nH]1)CCC3 | 691 | 3.3% (inactive) | 8% (inactive) | 129% | -0.915 | 0.812 | -0.126 | -9.53% (inactive) | -0.421 (inactive) | -4e-05 (inactive) | 0.00621 (inactive) | inactive | 34.8% (inactive)
3 | O=C1c2ccccc2-c2onc3ccc(NCc4ccco4)c1c23 | 705 | -2.6% (inactive) | -23.9% (inactive) | 118% | 0.599 | -0.783 | 0.692 | 10.9% (inactive) | -0.14 (inactive) | 1.2e-05 (inactive) | 0.000102 (inactive) | active; no signal in gallbladder and intestine | -2.14% (inactive)
4 | Cc1ccc(OCC(=O)N(C)CCc2ccccn2)cc1 | 475 | -5.5% (inactive) | -175% (inactive) | 159% | -0.678 | -1.49 | 1.57 | -2.29% (inactive) | -0.433 (inactive) | -5.2e-05 (inactive) | 0.00557 (inactive) | inactive | 7.87% (inactive)
5 | COc1cccc(C=NCCNC(=O)c2nonc2N)c1O | 517 | -4% (inactive) | 62.5% (inactive) | 169% | -0.652 | 2.61 | -0.971 | 7.93% (inactive) | -0.413 (inactive) | -3.4e-05 (inactive) | 0.00584 (inactive) | inactive | -4.89% (inactive)
6 | CCN1CCc2c(C#N)c(NCc3ccccc3)nc(N(CC)CC)c2C1 | 554 | -13.9% (inactive) | -108% (inactive) | 141% | 0.401 | -1.69 | 0.375 | 3.49% (inactive) | -0.439 (inactive) | -0.000126 (inactive) | 0.00477 (inactive) | inactive | 119% (active)
7 | CCC(=O)Nc1c(C#N)c2nc3ccccc3nc2n1C1CCCCC1 | 563 | -4.1% (inactive) | 6.8% (inactive) | 99.6% | 0.5 | -1.07 | -5.03 | -2.09% (inactive) | -0.342 (inactive) | 4.3e-06 (inactive) | 0.00526 (inactive) | inactive | 18.8% (inactive)
8 | CNc1oc(-c2ccccc2Cl)nc1C#N | 368 | 4.3% (inactive) | 23.8% (inactive) | 79.3% | 0.949 | -0.665 | 0.059 | 3.56% (inactive) | -0.594 (inactive) | -4.5e-05 (inactive) | 0.00508 (inactive) | active; weak signal in gallbladder and intestine | 19.9% (inactive)
9 | N#Cc1c(N2CCCCC2)nc(N2CCCCC2)c2c1CCN(Cc1ccccc1)C2 | 606 | -3.7% (inactive) | -146% (inactive) | 154% | 0.785 | -0.814 | 0.622 | -4.59% (inactive) | -0.431 (inactive) | -9.2e-05 (inactive) | 0.0046 (inactive) | inactive | 4.47% (inactive)
10 | COc1ccc(C2NC3=C(CCC3)C3(C#N)C(OC)(OC)N=C(N)C23C#N)cc1 (stereo unspecified) | 535 | -13.1% (inactive) | -35.8% (inactive) | 134% | -0.336 | 0.913 | 0.179 | 1.42% (inactive) | -0.438 (inactive) | -3.3e-05 (inactive) | 0.0052 (inactive) | inactive | 30.4% (inactive)
11 | CC(C)CNC(=O)c1c(N)n(/N=C/c2cccnc2)c2nc3ccccc3nc12 | 412 | -2.8% (inactive) | -18% (inactive) | 105% | 1.93 | -1.56 | -0.113 | 17.7% (inactive) | -0.347 (inactive) | 4.3e-06 (inactive) | 0.00594 (inactive) | inactive | 35.6% (inactive)
12 | COc1ccc2[nH]c(C)c(C(=O)CN3CCOCC3)c2c1 | 640 | 7.2% (inactive) | -85.7% (inactive) | 184% | -1.08 | 1.22 | 0.499 | -1.98% (inactive) | -0.466 (inactive) | -6.6e-05 (inactive) | 0.00952 (inactive) | inactive | 13.2% (inactive)
13 | Cn1c(OCc2cccnc2)nc2c1c(=O)n(Cc1ccccc1)c(=O)n2C | 719 | -11.2% (inactive) | -145% (inactive) | 176% | 1.38 | -0.255 | -1.04 | 25.8% (inactive) | -0.489 (inactive) | -5.3e-05 (inactive) | 0.00844 (inactive) | inactive | 21.1% (inactive)
14 | CCOC(=O)c1[nH]c2ccc(C)cc2c1N | 678 | -29.2% (inactive) | -53.9% (inactive) | 207% | -1.62 | 0.0814 | 1.41 | -5.95% (inactive) | -0.46 (inactive) | -4.7e-05 (inactive) | 0.00561 (inactive) | inactive | -1.56% (inactive)
15 | Cn1ccnc1C(O)c1ccc(OCc2ccccc2)cc1 (stereo unspecified) | 473 | -1.1% (inactive) | -18.4% (inactive) | 113% | -3.29 | 1.73 | -0.207 | 7.42% (inactive) | -0.487 (inactive) | -0.000123 (inactive) | 0.00541 (inactive) | inactive | -11.2% (inactive)
16 | CCn1c(SCC(=O)NC2CCCCC2C)nnc1-c1ccc(OC)cc1 (stereo unspecified) | 430 | -4.4% (inactive) | -37.9% (inactive) | 149% | -0.0183 | 0.142 | 0.845 | 7.73% (inactive) | -0.45 (inactive) | -0.000123 (inactive) | 0.00502 (inactive) | inactive | -4.06% (inactive)
17 | COCCOC(=O)c1c(C)oc2ccc(OC(=O)COc3c(F)c(F)c(F)c(F)c3F)cc12 | 524 | -3.3% (inactive) | -26.1% (inactive) | 98.8% | -0.212 | -0.943 | 0.127 | -2.09% (inactive) | -0.461 (inactive) | -2.6e-05 (inactive) | 0.0112 (inactive) | inactive | -9.48% (inactive)
18 | COC(=O)CSc1nc(N)nc(C)c1Br | 688 | -10% (inactive) | 23.8% (inactive) | 150% | 0.424 | 0.473 | 0.0816 | -3.95% (inactive) | -0.429 (inactive) | -3.4e-05 (inactive) | 0.00418 (inactive) | inactive | -4.73% (inactive)
19 | COCCCNC(=O)c1c(N)n(/N=C/c2cccnc2)c2nc3ccccc3nc12 | 719 | 4.4% (inactive) | 0.4% (inactive) | 113% | -0.256 | 0.735 | 2.99 | 4.25% (inactive) | -0.253 (inactive) | -3.5e-06 (inactive) | 0.00597 (inactive) | inactive | -6.04% (inactive)
20 | CCc1c(C)c2cc(Cl)c(O)c(CN3CCCCC3)c2oc1=O | 634 | -3.5% (inactive) | 6.3% (inactive) | 174% | 0.309 | 0.0643 | -0.532 | -10.6% (inactive) | -0.0112 (inactive) | -2.8e-08 (inactive) | 0.00604 (inactive) | inactive | -1.88% (inactive)
21 | Cc1ccccc1N1C(=O)C2ON(c3ccccc3)C(c3cccnc3)C2C1=O (stereo unspecified) | 541 | -7% (inactive) | 20.1% (inactive) | 88.7% | 1.39 | 0.945 | -1.38 | 7.7% (inactive) | -0.502 (inactive) | -4.4e-05 (inactive) | 0.00555 (inactive) | inactive | -7.8% (inactive)
22 | N#Cc1nc(COc2ccc(Br)cc2)oc1NCCN1CCOCC1 | 510 | -5.5% (inactive) | -38.7% (inactive) | 169% | 0.361 | 0.776 | 1.07 | 7.7% (inactive) | -0.432 (inactive) | -4.4e-05 (inactive) | 0.00542 (inactive) | inactive | -13.6% (inactive)
23 | CCOC(=O)CNC(=O)CNC(=O)c1ccc(OCC(C)C)cc1 | 694 | 2.1% (inactive) | -9.7% (inactive) | 146% | 0.797 | 0.341 | 0.093 | -5.81% (inactive) | -0.458 (inactive) | -5.4e-05 (inactive) | 0.00522 (inactive) | inactive | -6.07% (inactive)
24 | O=S(=O)(N[C@@H]1C[C@H]2CC[C@@H]1C2)c1cccs1 | 433 | -8.9% (inactive) | -51.9% (inactive) | 155% | 1.4 | -0.527 | -0.281 | 9.37% (inactive) | -0.458 (inactive) | -3.1e-05 (inactive) | 0.00569 (inactive) | inactive | -1.87% (inactive)
25 | CN(C)c1ccc(C=Nc2cnn(C)c2C(N)=O)cc1 | 657 | 5.6% (inactive) | 2% (inactive) | 112% | -0.322 | 0.511 | 0.593 | 9.91% (inactive) | -0.548 (inactive) | -8.2e-05 (inactive) | 0.00504 (inactive) | inactive | 13.4% (inactive)
26 | CC(C)CNc1nc2c(c(=O)n(C)c(=O)n2C)n1Cc1cccc(Br)c1 | 696 | 0.6% (inactive) | -160% (inactive) | 174% | 0.789 | -0.339 | -0.433 | 7.93% (inactive) | -0.498 (inactive) | -3.9e-05 (inactive) | 0.00519 (inactive) | inactive | 13.3% (inactive)
27 | O=c1[nH]c(CN(CCO)CCO)nc2c1C1(CCCCC1)Cc1ccccc1-2 | 692 | -15.1% (inactive) | -131% (inactive) | 181% | 0.688 | 0.303 | 0.475 | 9.91% (inactive) | -0.47 (inactive) | -5.1e-05 (inactive) | 0.00503 (inactive) | inactive | 1.18% (inactive)
